From PubChem BioAssay
Calls of active or inactive are those of the source.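 Rule for the calls, unless noted: active = viability at or below 30% in both replicate assays; inconclusive = viability at or below 30% in just one of the two assays; inactive = the rest.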

Legend:
[1] = SK-BR-3 cell growth inhibitors, pilot screen, 24 h, human (AID 572;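 active = viability at or below 10% of carrier control in both of two separate runs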;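 note: compound exposure lasted between 18 and 24 h rather than exactly 24 h; 100% = carrier-treated control wells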); details: SK-BR-3 viability, CellTiter-Glo luminescence, at 10 µM, stronger effect = lower value
[2] = HUVEC growth inhibition – cell-based, human, primary screen (AID 575); details: HUVEC proliferation, CellTiter-Glo luminescence, 72 h; at 10 µM; stronger effect = lower value;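 note: 100% = median of untreated cell wells with 0.1% DMSO on each plate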
How it was run: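 material = primary HUVEC, no more than 12 passages | input = 1250 cells per well | controls = vehicle and MePR control wells | measured by = CTG luminescence | times = 72 h compound incubation | format = collagen-coated 384-well format | read-out = % viability vs DMSO wells | doses = single 10 µM dose, 0.1% DMSO, from 5x medium stock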

[3] = reversal of MRP1-mediated doxorubicin resistance, pilot screen, H69AR cells, doxorubicin co-treatment (AID 601;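 active = viability loss from added drug above about 55%, and viability with drug at most 40%, in both replicates, limit read from the data, passing the limit was not always enough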); details: CellTiter-Glo, 72 h, at 10 µM; for differential viability (reversal): stronger effect = higher value
[4] = 384-well plate pilot, post-Golgi transport modulator project, inhibition of yeast transport mutant growth (AID 636; in the data active = inhibition above about 31%); details: absorbance 615 nm, about 18 h, stronger effect = higher value
[5] = growth suppression of yeast trafficking mutant, preliminary HTS, modulators of trafficking downstream of Golgi apparatus project, 1536-format plate, OD 615 nm (AID 637; in the data active = inhibition above about 30%); details: yeast transport mutant growth, absorbance 615 nm, 18 h; stronger effect = higher value
[6] = H69AR cells + 2 uM doxorubicin, measured here: viability with 2 uM doxorubicin, stronger effect = lower value
[7] = H69AR cells, compound alone cytotoxicity

Row | SMILES | viability [1] | viability [2] | differential viability (reversal) ([3]; H69AR cells + 2 uM doxorubicin) | viability [3, 6] [%] | viability [3, 7] [%] | inhibition [4] | inhibition [5]
1 | CCCCCC(=O)O[C@]1(C(C)=O)CC[C@H]2[C@@H]3CCC4=CC(=O)CC[C@]4(C)[C@H]3CC[C@@]21C | 93% (inactive) | 4.16% (active) | 20.6% (inactive) | 2.59 | 23.1 | 5.84% (inactive) | -2% (inactive)
2 | CCn1c(=N)n(CC(=O)c2ccco2)c2ccccc21 | 95% (inactive) | 95.5% (inactive) | -38.3% (inactive) | 73.2 | 34.9 | -5.2% (inactive) | -4% (inactive)
3 | CCOC(=O)c1c(NC(=O)COC(=O)c2c(C)noc2C)sc2c1CCC2 | 63% (inactive) | 35.6% (inactive) | 0.845% (inactive) | 47 | 47.8 | -8.36% (inactive) | -3.87% (inactive)
4 | Cc1[nH]nc2c1C1(C(=O)N(Cc3ccc(Cl)cc3)c3ccccc31)C(C#N)=C(N)O2 (centres undefined) | 94% (inactive) | 90% (inactive) | -39.8% (inactive) | 92 | 52.2 | -4.32% (inactive) | 0.18% (inactive)
5 | N#Cc1cc2ccc(N3CCOCC3)cc2cc1C#N | 85% (inactive) | 4.27% (active) | -33.5% (inactive) | 76.9 | 43.4 | -0.91% (inactive) | -3% (inactive)
6 | N#C/C(=C\c1ccc(O)c(O)c1)C(=O)NCCCc1ccccc1 | 88% (inactive) | 43.4% (inactive) | -33.4% (inactive) | 78 | 44.6 | 1.04% (inactive) | 5.5% (inactive)
7 | CN1CCN(CCCN2c3ccccc3Sc3ccc(C(F)(F)F)cc32)CC1 | 91% (inactive) | 2.21% (active) | -3.17% (inactive) | 4.2 | 1.03 | 1.43% (inactive) | 53.8% (active)
8 | COc1ccc(CCn2c(=N)c(C(=O)NCc3ccco3)cc3c(=O)n4ccccc4nc32)cc1 | 73% (inactive) | 57.9% (inactive) | -8.4% (inactive) | 64.5 | 56.1 | -6.76% (inactive) | -8.33% (inactive)
9 | CC(=O)[C@H]1CC[C@H]2[C@@H]3CCC4=CC(=O)CC[C@]4(C)[C@H]3CC[C@]12C | 93% (inactive) | 49.4% (inactive) | -3.29% (inactive) | 50.5 | 47.2 | 5.06% (inactive) | -1% (inactive)
10 | COc1ccccc1NC(=O)N(Cc1ccco1)Cc1cc2c(C)ccc(C)c2[nH]c1=O | 70% (inactive) | 71.1% (inactive) | -28.8% (inactive) | 50.9 | 22.1 | -2.88% (inactive) | -2.55% (inactive)
11 | O=C(CN1CCN(Cc2ccc3c(c2)OCO3)CC1)N1CCc2[nH]c3ccc(F)cc3c2C1 | 96% (inactive) | 58.8% (inactive) | -8.87% (inactive) | 61.4 | 52.5 | -2.13% (inactive) | -6% (inactive)
12 | N#Cc1c(N2CCCC2)nc(N)c2c(N)nc(N3CCCC3)cc12 | 82% (inactive) | 68.2% (inactive) | -29% (inactive) | 75.2 | 46.3 | -0.13% (inactive) | -2.3% (inactive)
